Most compounds without a hit are left out; they make up all but 3.1% or so of the library.
SIRT5 block: SIRT5 desuccinylase inhibitors, primary screen, biochemical, fluorescence imaging, single point, set 5; Purified SirT5, succinyl-peptide AMC, trypsin-coupled fluorescence; inhibition, % at 15 µM; 330,000 tested, 1.1% active; AID 652115, 2013; in the data active = inhibition above about 15%
Target sequence (Q9NXA8 whole entry, looked up): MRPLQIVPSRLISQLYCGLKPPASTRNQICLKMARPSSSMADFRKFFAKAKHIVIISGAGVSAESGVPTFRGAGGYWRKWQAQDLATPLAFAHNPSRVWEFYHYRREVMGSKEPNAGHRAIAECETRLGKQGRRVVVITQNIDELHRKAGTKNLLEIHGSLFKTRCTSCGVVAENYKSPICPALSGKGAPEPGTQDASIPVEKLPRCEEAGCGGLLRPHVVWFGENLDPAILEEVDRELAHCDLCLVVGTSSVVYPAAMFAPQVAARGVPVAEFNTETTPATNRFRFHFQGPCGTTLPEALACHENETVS
ERAP1 HTS inh: human ERAP1 aminopeptidase inhibitors, primary screen, biochemical, single point, plate reader | inhibition, % at 10.7 µM | recombinant ERAP1, Leu-AMC fluorescence, 60 min | 340,000 tested, 0.15% active | Endoplasmic reticulum aminopeptidase 1 (Homo sapiens), Q9NZ08;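 active = mean replicate inhibition of at least 30%, or all replicates individually reaching that 30% level; inactive = mean below 30% and not every replicate reaching it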
rRNA inh HTS: reduced GFP signal of wild-type E. coli, primary screen, bacterial rRNA inhibitor project, GFP/RFP fluorescence, OD600, single point; E. coli WT GFP vs humanized-ribosome RFP mutants, 24 h; hits give low values; DMSO median 0, no signal -100; GFP signal change (wild-type ribosome), % (no concentration beside the values); 350,000 tested, 1.6% active;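 active = significant combined selectivity score with lowered wild-type GFP, culture density cut under 30%, mutant RFP and density less affected; inactive = any of these conditions unmet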
CFTR F508del cor: F508del CFTR correction, initial screen, CFBE line, single point | 350,000 tested, 0.36% active | AID 720511, 2013 | CFBE cells, YFP halide quenching; stimulated with forskolin plus potentiator P3; % fluorescence drop versus neutral controls | activity (quench increase), % at 7.58 µM;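 active = mean added fluorescence quench of at least 8% versus neutral control, with both replicates also reaching 8%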;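 also: cells transiently co-express mutant CFTR-F508del with the halide-sensitive YFP; corrector assay measuring rescue of mutant channel to the surface after 24 h compound exposure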
S100A4 inh HTS: inhibitors of S100A4-myosin IIA peptide binding, primary screen, biochemical, fluorescence polarization, TAMRA-MyoIIA peptide; Protein S100-A4 (Homo sapiens), P26447; inhibition, % at 10.7 µM; 360,000 tested, 0.14% active; AID 652163, 2013;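 active = mean inhibition of at least 70% across replicates, with every replicate also reaching that level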
Target sequence (P26447 whole entry, looked up): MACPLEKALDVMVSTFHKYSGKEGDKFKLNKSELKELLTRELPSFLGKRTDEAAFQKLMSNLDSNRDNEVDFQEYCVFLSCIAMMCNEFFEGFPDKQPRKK
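Assay system: human S100A4 monomer with TAMRA-labelled myosin IIA peptide / Buffer or medium: Calcium-containing HEPES buffer, pH 7.2 / Reagent: TAMRA-labelled myosin IIA heavy-chain peptide probe, 5 nM / Compound: one dose per compound / Timing: polarization read 5 min after assay mix addition, stable 5–60 min / Benchmarks: neutral control DMSO, positive control TFP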
Of the large screens only hits and unclear results are named; the others gave an inactive call.

COc1ccc(-c2cc(C(=O)N(C)Cc3cccc(OC)c3OC)c3ccccc3n2)cc1OC	rRNA inh HTS -28.0
COc1ccc(-c2oc3ccc(-c4cc(OC)c(OC)c(OC)c4)cc3c2C#Cc2ccccn2)cc1	CFTR F508del cor 8.8 (no result: SIRT5 block)
COc1ccccc1CNC(=O)CSc1ccc(-c2cccs2)nn1	rRNA inh HTS -25
COc1ccc2c3c(n(C)c2c1)[C@H](CO)N(C(C)=O)CC31CCN(S(=O)(=O)c2ccccc2)CC1	none (no result: SIRT5 block)
N#Cc1cccc(-c2ccc([C@H]3[C@@H](CO)N4CCCCN(S(=O)(=O)c5ccccc5)C[C@H]34)cc2)c1	SIRT5 block 18
COc1ccc(S(=O)(=O)N(C)C[C@@H]2OCCCC[C@H](C)Oc3ccc(NC(=O)Nc4ccc(F)cc4)cc3C(=O)N([C@@H](C)CO)C[C@H]2C)cc1	none
CC(C)NC(=O)N(C)C[C@@H]1OCc2ccccc2-c2ccccc2C(=O)N([C@H](C)CO)C[C@H]1C	none
COC(c1ccccc1)c1nnc(CCC(=O)NC2CCCCC2)o1 (stereo not given)	none
Cc1cc(C)c(NC(=O)CSc2nc3ncc(Br)cc3[nH]2)c(C)c1	SIRT5 block 19
COc1cccc(OCc2ccc(Cn3nc(NC(=O)NCCc4ccc(OC)c(OC)c4)c4ccccc43)cc2)c1	SIRT5 block 35
C[C@H]1CN([C@@H](C)CO)C(=O)c2cc(C#Cc3cccc(F)c3)cnc2O[C@H]1CN(C)C(=O)C1CCOCC1	none (no result: SIRT5 block, ERAP1 HTS inh, S100A4 inh HTS)
COc1cccc(S(=O)(=O)N(C)C[C@H]2Oc3cc(C#CCN(C)C)ccc3S(=O)(=O)N([C@@H](C)CO)C[C@@H]2C)c1	none
CN(C)C(=O)c1ccc(N=Nc2c(O)c3ccccc3[nH]c2=O)cc1	rRNA inh HTS -21
CC=Cc1ccc2n(c1=O)C[C@H]1[C@H](CO)[C@@H](C(=O)NCCC)[C@@H]2N1CC1CC1 (mixture of isomers)	none
CC(Cc1ccccc1)NC(=S)CN1CCCC1=S (stereo not given)	rRNA inh HTS -21
O=C(C[C@H]1CC[C@H](NC(=O)Nc2cc(F)ccc2F)[C@H](CO)O1)NCc1ccccn1	none
O=C(CC1C(=O)NCCN1C(=O)Nc1ccc(Cl)cc1)Nc1ccc(F)cc1 (stereo not given)	none
CCCC(=O)Nc1ccc2c(c1)C(=O)N(C)[C@@H]1CC[C@H](CC(=O)NC3CCCC3)O[C@H]1CO2	none
Cc1ccc(S(=O)(=O)N2[C@@H](c3ccc(Cl)cc3)C(C(=O)O)=CC[C@H]2c2cccc(C)c2)cc1	rRNA inh HTS -21.5 (no result: SIRT5 block)
C[C@H](CO)N1C[C@H](C)[C@H](CN(C)Cc2ccc(-c3ccccc3)cc2)OCc2ccccc2-c2ccccc2C1=O	SIRT5 block 19
COc1ccc(CCn2c(N)c(S(=O)(=O)c3cccs3)c3nc4ccccc4nc32)cc1OC	rRNA inh HTS -21
C[C@@H]1CN([C@H](C)CO)C(=O)c2cc(NC(=O)c3ccccc3)ccc2O[C@@H](C)CCCCO[C@H]1CN(C)C(=O)CCC(F)(F)F	none
O=C(NN=C1CCCC1)c1cc(Cl)cc(Cl)c1O	rRNA inh HTS -29
COc1ccccc1/C=C1\SC(=O)N(CCC(=O)NCCCn2ccnc2)C1=O	none
CCCCCCCCN1C(=O)[C@H](CC(=O)NCc2cccc3ccccc23)C[C@@]2(C(=O)OCC)CCC=C12	SIRT5 block 16 (no result: ERAP1 HTS inh)
O=C(Nc1ccc(NC(=O)c2cccs2)c(Cl)c1)c1ccco1	rRNA inh HTS -27
Cc1[nH]c2ccccc2c1/C=N/Nc1nncn1N	rRNA inh HTS -30
C[C@H](O)C#Cc1ccc2c(c1)O[C@H](CN(C)Cc1ccccn1)[C@@H](C)CN([C@H](C)CO)S2(=O)=O	none
O=C(CNC(=O)c1cccs1)OCc1ccc(Br)cc1	rRNA inh HTS -26
Cc1cc2ccccc2n1CCNC(=O)Cc1cccc2ccccc12	S100A4 inh HTS 73
CCC(=O)N1CCCCN2[C@H](CO)[C@H](c3ccc(-c4cccc(C#N)c4)cc3)[C@@H]2C1	SIRT5 block 21
N#Cc1ccc(NC(=O)Nc2ccc(Oc3ccc(NC(=O)Nc4ccc(C#N)cc4)cc3)cc2)cc1	rRNA inh HTS -28
CN(C)C(=O)C[C@@H]1C[C@@H]2c3cc(NC(=O)c4ccc5c(c4)OCO5)ccc3O[C@@H]2[C@@H](CO)O1	none
O=C1CC[C@@H](O)CCN1CC[C@H](Sc1ccc(Br)cc1)c1ccccc1	none
COc1ccc(NC(=S)N=Nc2c(O)[nH]c3ccccc23)cc1	rRNA inh HTS -47
COc1cccc([C@@H]2CC=C(C(=O)O)[C@H](c3cccc(Cl)c3)N2S(=O)(=O)c2ccc(C)cc2)c1	rRNA inh HTS -32.4 (no result: SIRT5 block)
C[C@@H]1CCCCO[C@@H](CN(C)Cc2ccc(Cl)c(Cl)c2)[C@H](C)CN([C@@H](C)CO)C(=O)c2cc(NC(=O)Nc3ccc(C(F)(F)F)cc3)ccc2O1	none
O=C(C[C@@H]1C[C@@H]2c3cc(NC(=O)c4ccc5c(c4)OCO5)ccc3O[C@@H]2[C@H](CO)O1)NC1CCCCC1	none
CC(=O)C[C@@H](O)CC(=O)[C@@H]1OC(=O)CCCCC/C=C/Cc2ccccc21	SIRT5 block 24
C/C(N)=C(/C#N)C(=O)COC(=O)c1ccccc1C(=O)c1ccc(C)cc1	rRNA inh HTS -21
COc1ccc(S(=O)(=O)N(C)C[C@H]2OCCCC[C@@H](C)Oc3ccc(NC(=O)Nc4ccc(F)cc4)cc3C(=O)N([C@@H](C)CO)C[C@H]2C)cc1	SIRT5 block 17
O=C(N[C@@H]1CC[C@H](CCNC(=O)C2CCOCC2)O[C@H]1CO)c1ccccn1	none
Cc1ccc(S(=O)(=O)Nc2ccc3c(c2)C(=O)N([C@@H](C)CO)C[C@@H](C)[C@@H](CN(C)C(=O)Nc2cccc4ccccc24)OCCCC[C@H](C)O3)cc1	none
C=CC(=O)Nc1sc2c(c1C(N)=O)CCCC2	none (no result: SIRT5 block)
COc1ccc(S(=O)(=O)Nc2ccc3c(c2)C(=O)N([C@H](C)CO)C[C@@H](C)[C@@H](CN(C)Cc2ccc(C(=O)O)cc2)OCCCC[C@H](C)O3)cc1	none
C[C@H](CO)N1C[C@H](C)[C@@H](CN(C)S(=O)(=O)c2ccccc2)OCCCC[C@H](C)Oc2ccc(NC(=O)c3ccccc3)cc2C1=O	none
COc1cccc(CNC(=O)C[C@@H]2CC[C@H](NC(=O)C3CCOCC3)[C@H](CO)O2)c1	none
CN(C)CCCNC(=O)C[C@@H]1CC[C@H]2[C@H](COc3ccc(NC(=O)c4ccc5c(c4)OCO5)cc3C(=O)N2C)O1	none
C[C@@H]1CN([C@H](C)CO)C(=O)c2cc(NS(=O)(=O)c3cccs3)ccc2O[C@@H](C)CCCCO[C@H]1CN(C)Cc1ccc(Cl)c(Cl)c1	none
CN1C(=O)c2cc(NC(=O)Cc3ccccc3)ccc2OC[C@H]2O[C@@H](CC(=O)O)CC[C@H]21	none
CN(CC(=O)Nc1ccccc1Cl)C(=O)c1cccc(S(=O)(=O)N2CCN(c3ccc(F)cc3)CC2)c1	rRNA inh HTS -25
CN1CCN(C(=O)C[C@@H]2C[C@@H]3c4cc(NC(=O)Nc5ccc(F)cc5)ccc4O[C@@H]3[C@H](CO)O2)CC1	none

Compound activity as filed in PubChem.
